Activity calls are given as the source filed them. No cut-off for these calls is given here.
Columns and labels:
[1] = biological target: T1, Solute carrier family 12 member 2 (Homo sapiens) (UniProt P55011); assay: Inhibition of NKCC1 in human primary bronchial epithelial cells assessed as effect on short-circuit current at 10 uM after 10 mins by voltage clamp method
T1 sequence (whole entry): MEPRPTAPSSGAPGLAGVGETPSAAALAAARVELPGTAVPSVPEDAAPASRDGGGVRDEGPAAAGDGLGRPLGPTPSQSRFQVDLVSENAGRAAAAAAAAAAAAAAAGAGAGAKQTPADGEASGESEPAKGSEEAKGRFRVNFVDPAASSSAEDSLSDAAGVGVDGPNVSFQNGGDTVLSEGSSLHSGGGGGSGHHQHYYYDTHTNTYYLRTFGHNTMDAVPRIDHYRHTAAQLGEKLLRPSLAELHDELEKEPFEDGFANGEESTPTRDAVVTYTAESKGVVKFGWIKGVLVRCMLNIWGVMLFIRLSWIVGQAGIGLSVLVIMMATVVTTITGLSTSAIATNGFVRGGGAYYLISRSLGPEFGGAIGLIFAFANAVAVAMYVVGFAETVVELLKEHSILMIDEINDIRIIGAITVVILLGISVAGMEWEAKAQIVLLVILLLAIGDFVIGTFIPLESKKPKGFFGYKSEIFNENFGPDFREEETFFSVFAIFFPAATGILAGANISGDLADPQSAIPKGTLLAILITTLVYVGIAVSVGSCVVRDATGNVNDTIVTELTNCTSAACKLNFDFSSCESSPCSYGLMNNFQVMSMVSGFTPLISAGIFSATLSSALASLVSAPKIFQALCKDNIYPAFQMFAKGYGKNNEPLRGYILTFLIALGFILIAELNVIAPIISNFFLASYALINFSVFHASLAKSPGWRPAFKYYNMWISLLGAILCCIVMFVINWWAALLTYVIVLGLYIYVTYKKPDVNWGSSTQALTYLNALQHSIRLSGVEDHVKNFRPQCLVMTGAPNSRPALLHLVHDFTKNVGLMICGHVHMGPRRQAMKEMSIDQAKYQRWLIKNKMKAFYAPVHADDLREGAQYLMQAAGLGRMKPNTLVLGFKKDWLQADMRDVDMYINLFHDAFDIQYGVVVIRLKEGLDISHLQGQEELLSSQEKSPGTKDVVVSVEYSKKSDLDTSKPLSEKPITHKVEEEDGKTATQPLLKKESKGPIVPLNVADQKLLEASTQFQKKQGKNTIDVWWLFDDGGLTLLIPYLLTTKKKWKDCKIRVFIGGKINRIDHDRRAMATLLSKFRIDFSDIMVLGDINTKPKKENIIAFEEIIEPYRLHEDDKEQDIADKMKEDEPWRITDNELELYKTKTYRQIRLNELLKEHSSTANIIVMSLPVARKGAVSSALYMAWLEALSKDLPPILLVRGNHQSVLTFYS
Outline: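 Primary human bronchial epithelial cultures (air-liquid interface) in Ussing chambers, symmetrical HCO3−-buffered solutions, 95% O2/5% CO2, 37 °C. After 10 min preincubation with 10 μM compound, sequential 20 μM amiloride, 20 μM forskolin, 10 μM CFTRinh-172, 100 μM ATP; short-circuit current recorded under voltage clamp.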

[2] = biological target: Cystic fibrosis transmembrane conductance regulator (Homo sapiens, UniProt P13569); assay: Activation of human CFTR expressed in forskolin-stimulated basolateral membrane permeabilized FRT cells co-expressing YFP assessed as increase in short-circuit current by voltage clamp method; assay type: cell-based
Chain of Cystic fibrosis transmembrane conductance regulator (P13569 whole entry, looked up): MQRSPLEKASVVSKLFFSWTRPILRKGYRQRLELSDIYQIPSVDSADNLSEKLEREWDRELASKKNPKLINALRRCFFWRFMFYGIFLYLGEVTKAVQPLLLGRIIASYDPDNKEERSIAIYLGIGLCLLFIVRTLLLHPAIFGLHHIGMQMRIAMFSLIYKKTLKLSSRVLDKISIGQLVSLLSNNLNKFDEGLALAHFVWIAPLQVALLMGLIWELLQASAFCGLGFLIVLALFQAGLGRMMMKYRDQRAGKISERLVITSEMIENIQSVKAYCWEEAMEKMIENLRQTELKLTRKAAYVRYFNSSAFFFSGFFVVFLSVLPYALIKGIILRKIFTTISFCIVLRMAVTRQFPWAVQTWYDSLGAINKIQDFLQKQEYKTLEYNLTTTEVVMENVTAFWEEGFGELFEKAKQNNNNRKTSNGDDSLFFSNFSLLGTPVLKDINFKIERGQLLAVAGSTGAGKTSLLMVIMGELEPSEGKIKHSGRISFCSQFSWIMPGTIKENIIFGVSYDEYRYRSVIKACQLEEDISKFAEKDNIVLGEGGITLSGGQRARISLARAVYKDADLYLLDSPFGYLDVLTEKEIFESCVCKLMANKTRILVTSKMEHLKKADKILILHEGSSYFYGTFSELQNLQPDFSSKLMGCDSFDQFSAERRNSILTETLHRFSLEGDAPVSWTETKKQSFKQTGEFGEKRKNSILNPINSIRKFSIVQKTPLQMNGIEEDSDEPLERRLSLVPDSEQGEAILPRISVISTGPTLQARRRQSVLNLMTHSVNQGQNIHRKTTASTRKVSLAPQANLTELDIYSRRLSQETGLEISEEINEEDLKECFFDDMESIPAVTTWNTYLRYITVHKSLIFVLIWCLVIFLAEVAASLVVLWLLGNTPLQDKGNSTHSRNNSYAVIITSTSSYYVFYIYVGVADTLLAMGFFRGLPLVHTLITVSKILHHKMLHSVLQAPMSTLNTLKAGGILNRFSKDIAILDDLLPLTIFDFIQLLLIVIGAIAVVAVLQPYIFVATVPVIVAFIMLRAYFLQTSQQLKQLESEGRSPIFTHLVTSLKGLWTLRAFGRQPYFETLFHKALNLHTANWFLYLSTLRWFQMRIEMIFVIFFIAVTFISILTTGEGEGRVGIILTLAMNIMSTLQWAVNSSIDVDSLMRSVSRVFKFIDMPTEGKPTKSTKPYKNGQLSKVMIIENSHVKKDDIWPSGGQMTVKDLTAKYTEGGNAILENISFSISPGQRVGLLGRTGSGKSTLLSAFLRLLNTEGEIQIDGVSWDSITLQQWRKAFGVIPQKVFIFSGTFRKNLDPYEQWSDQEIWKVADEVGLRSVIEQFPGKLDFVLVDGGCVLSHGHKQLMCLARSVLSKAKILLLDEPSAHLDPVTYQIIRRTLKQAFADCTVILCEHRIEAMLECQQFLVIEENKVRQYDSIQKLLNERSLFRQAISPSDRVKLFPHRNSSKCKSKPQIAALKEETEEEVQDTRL
Outline: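 Ussing chamber with FRT cells co-expressing human wild-type CFTR and YFP. Basolateral side had HCO3−-buffered solution and the apical side half-Cl− solution. The basolateral membrane was permeabilized with 250 µg/mL amphotericin B. Solutions were gassed with 95% O2/5% CO2 at 37 °C. A low forskolin concentration was added first, then cumulative compound additions, then maximal forskolin and 10 µM CFTRinh-172; n = 3.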

[3] = Elevation of cAMP level in Fischer rat thyroid cells co-expressing YFP and human CFTR at 10 uM incubated for 10 mins by immunoassay; assay type: ADME, cell-based; conditions: thyroid cell
Outline: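 FRT cells expressing wild-type CFTR in 12-well plates, PBS-washed, incubated 10 min with 10 μM compound without or with 90 nM forskolin; references were forskolin alone (90 nM, 20 μM) and 20 μM forskolin + 100 μM IBMX. Lysates assayed for cAMP by immunoassay; mean ± SEM, n = 4.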

[4] = Suppression of ATP-stimulated elevation of cytoplasmic calcium level in Fischer rat thyroid cells co-expressing YFP and human CFTR at 10 uM incubated for 5 mins by fluo-4 dye based fluorescence assay; assay type: ADME; conditions: thyroid cell
Outline: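 FRT cells in 96-well plates loaded with Fluo-4 NW, pretreated 5 min with 10 μM compound or control; 100 μM ATP added as calcium agonist. Fluorescence followed in plate reader with syringe pumps. Representative of two to four experiment sets.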

CNc1nc(Nc2ccccc2)nc(OCC(F)(F)C(F)F)n1
inhibition [1]: inactive | Activity [2]: Dose-dependent effect | Activity [3]: Non-Toxic | Activity [4]: Non-Toxic

CCN(CC)c1nc(Nc2ccc3ncsc3c2)nc(OC(C(F)(F)F)C(F)(F)F)n1
inhibition [1]: inactive | Activity [2]: Dose-dependent effect | Activity [3]: Non-Toxic | Activity [4]: Non-Toxic

Source: ChEMBL document CHEMBL3997791, “Nanomolar-Potency Aminophenyl-1,3,5-triazine Activators of the Cystic Fibrosis Transmembrane Conductance Regulator (CFTR) Chloride Channel for Prosecretory Therapy of Dry Eye Diseases” (J Med Chem, 2017)
